Consider one compound from ChEMBL document CHEMBL4138315, “Synthesis and Evaluation of a Novel Bivalent Selective Antagonist for the Mu-Delta Opioid Receptor Heterodimer that Reduces Morphine Withdrawal in Mice” (J Med Chem, 2018).

The source made the active and inactive calls.

The species entered for data set [1] is Mus musculus. The experiment in a line: Antinociceptive activity in CD1 mouse assessed as reduction in morphine-induced nociception at 10 nmol pretreated for 5 mins followed by morphine injection measured up to 2 hrs by tail flick assay. In kind it is functional, organism-based. Put shortly: (§1)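 Male CD-1 mice received 10 nmol icv (vehicle 2% DMSO/10% Tween80/88% water), 5 min before sc agonist. SNC80 was 10 mg/kg in 20% DMSO/10% Tween80/70% saline; morphine was given in saline. 52°C tail flick, 10 s cutoff, recorded over a 2 h time course; experimenter blinded.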

Data set [2] is filed under the species Mus musculus. The experiment in a line: Antinociceptive activity in CD1 mouse assessed as reduction in SNC80-induced nociception at 10 nmol pretreated for 5 mins followed by SNC80 injection measured up to 2 hrs by tail flick assay. It counts as functional, organism-based. Put shortly: as §1
The subject of data set [3] is Mus musculus. Description: Reduction in morphine dependence expression in acute morphine dependence ICR mouse model assessed as reduction in jumping behavior at 1 nmol, icv up to 20 mins. It counts as functional, organism-based. Put shortly:
(§2)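 Acute dependence: morphine 100 mg/kg sc, then naloxone 10 mg/kg ip 4 h later. 1 nmol icv or vehicle given 5 min before naloxone; one control arm had no naloxone. Mice observed 20 min in plexiglass cylinders; jumps counted, then urine and feces weighed.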

In data set [4] the target is T1, Mu-type opioid receptor (Homo sapiens, UniProt P35372). The experiment in a line: Displacement of [3H]-diprenorphine from human MOR expressed in CHO cell membranes after 80 mins by scintillation counting analysis. As to conditions: cho. Put shortly:
(§3)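 Competition binding on MOR-, DOR- or MDOR-CHO membranes used a fixed 3H-diprenorphine level against competitor concentration curves; 30°C, 80 min, GF/B filtration, scintillation counting. Nonspecific binding defined with 500 nM each DMT-Tic-Ala-OH and CTAP. Ki was derived from IC50 and the 3H-diprenorphine KD in each line; MDOR data fitted with a 2-site model. N = 3-4, mean ± SEM.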

Data set [5] deals with Mus musculus. The experiment in a line: Antinociceptive activity in CD1 mouse assessed as reduction in DAMGO-induced nociception up to10 nmol, icv pretreated for 5 mins followed by DAMGO injection measured up to 2 hrs by tail flick assay. In kind it is functional, organism-based.
The species named for data set [6] is Homo sapiens. The experiment in a line: Selectivity ratio of IC50H for human mu-delta opioid receptor heterodimer expressed in CHO cell membranes to IC50 for human DOR expressed in CHO cell membranes. In kind it is cell-based.
The target of data set [7] is T1, Mu-type opioid receptor. Description: Antagonist activity at human MOR expressed in CHO cell membranes assessed as inhibition of CYM51010-induced [35S]-GTPgammaS binding preincubated for 5 mins followed by CYM51010 and [35S]-GTPgammaS addition measured after 80 mins. It counts as functional. To be noted: cho. Put shortly:
(§4)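 Membranes from CHO cells stably expressing human opioid receptor (N-terminal tagged) were preincubated 5 min with antagonist concentration curves, then given 1 µM CYM51010 and 0.1 nM 35S-GTPγS; 30°C, 80 min, GF/B filtration, scintillation counting. Normalized to CYM51010 alone (100%) and vehicle (0%). Fits: 1-site for MOR/DOR (IC50), 2-site for MDOR (IC50HIGH). N = 3-4, duplicate, mean ± SEM.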

The subject of data set [8] is Mus musculus. The experiment in a line: Antinociceptive activity in CD1 mouse assessed as reduction in DSLET-induced nociception up to 10 nmol, icv pretreated for 5 mins followed by DSLET injection measured up to 2 hrs by tail flick assay. In kind it is functional, organism-based.
Data set [9] has as its target T2, Opioid receptors; mu & delta (Homo sapiens, UniProt P41143+P35372). Description: Displacement of [3H]-diprenorphine from human mu-delta opioid receptor expressed in CHO cell membranes after 80 mins by scintillation counting analysis. Put shortly: as §3
For data set [10], the species on record is Homo sapiens. Description: Selectivity ratio of KiH for human mu-delta opioid receptor heterodimer expressed in CHO cell membranes to Ki for human DOR expressed in CHO cell membranes. In kind it is cell-based.
Data set [11] deals with Mus musculus. Description: Reduction in morphine dependence expression in acute morphine dependence ICR mouse model assessed as inhibition of naloxone-precipitated GI effects of withdrawal at 1 nmol, […] administered 5 mins prior to naloxone injection measured up to 20 mins. In kind it is functional, organism-based.
Data set [12] relates to Mus musculus. The experiment in a line: Reduction in morphine dependence expression in chronic morphine dependence ICR mouse model assessed as inhibition of naloxone-precipitated jumping behavior at 1 nmol, icv administered 5 mins prior to naloxone injection measured up to 20 mins relative to control. It counts as functional. Details: scale not given: the % may be the effect or the level left. Put shortly: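 Chronic dependence: morphine sc twice daily at 10, 20 and 35 mg/kg on days 1-3, single 35 mg/kg on morning of day 4. Naloxone 30 mg/kg ip 4 h later. 1 nmol icv or vehicle 5 min before naloxone. Jumps counted over 20 min in plexiglass cylinders, then urine and feces weighed.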

Data set [13] deals with Mus musculus. The experiment in a line: Reduction in morphine dependence expression in acute morphine dependence ICR mouse model assessed as inhibition of naloxone-precipitated jumping behavior at 1 nmol, icv administered 5 mins prior to naloxone injection measured up to 20 mins relative to control. More on the design: scale not given: the % may be the effect or the level left. It counts as functional. Put shortly:
as §2

Data set [14] addresses T2, Opioid receptors; mu & delta. Description: Antagonist activity at human mu-delta opioid receptor heterodimer expressed in CHO cell membranes assessed as inhibition of DAMGO-induced [35S]-GTPgammaS binding preincubated for 5 mins followed by DAMGO and [35S]-GTPgammaS addition measured after 80 mins. It counts as functional. Put shortly: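 MDOR-CHO membranes were preincubated 5 min with antagonist concentration curve, then 1 µM DAMGO and 0.1 nM 35S-GTPγS were added. Incubated 30°C, 80 min; filter harvest, scintillation counting. Normalized to agonist alone and vehicle. N = 3 independent experiments in duplicate.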

Data set [15] relates to Mus musculus. Description: Effect on tail flick response in CD1 mouse up to 10 nmol, icv measured up to 2 hrs. To be noted: in vivo, icv_or_intrathecal. It counts as ADME, organism-based. Put shortly:
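Naïve male CD-1 mice were given a dose range up to 10 nmol icv, 5 min before icv vehicle in place of agonist. Tail flick latency in 52°C water (10 s cutoff) recorded over 2 h, baseline first; experimenter blinded.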

Data set [16] concerns the target T2, Opioid receptors; mu & delta. Description: Antagonist activity at human mu-delta opioid receptor heterodimer expressed in CHO cell membranes assessed as inhibition of CYM51010-induced [35S]-GTPgammaS binding at high site fraction preincubated for 5 mins followed by CYM51010 and [35S]-GTPgammaS addition measured after 80 mins. In kind it is functional. Put shortly: as §4

Data set [17] concerns Mus musculus. The experiment in a line: Reduction in morphine dependence expression in acute morphine dependence ICR mouse model assessed as reduction in GI output at 1 nmol, icv up to 20 mins. In kind it is functional, organism-based. Put shortly: as §2
Data set [18] deals with Delta-type opioid receptor (Homo sapiens, UniProt P41143). Description: Displacement of [3H]-diprenorphine from human DOR expressed in CHO cell membranes after 80 mins by scintillation counting analysis. To be noted: cho. Put shortly:
as §3

Data set [19] addresses T2, Opioid receptors; mu & delta. The experiment in a line: Antagonist activity at human mu-delta opioid receptor heterodimer expressed in CHO cell membranes assessed as inhibition of CYM51010-induced [35S]-GTPgammaS binding at high site fraction preincubated for 5 mins followed by CYM51010 and [35S]-GTPgammaS addition measured after 80 mins relative to control. In kind it is functional. Put shortly:
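35S-GTPγS coupling in MDOR-CHO membranes: 5 min antagonist pre-incubation, then 1 µM CYM51010 plus 0.1 nM 35S-GTPγS, 30°C for 80 min, filtration and scintillation read. A 3-variable 2-site antagonist fit gave FHIGH, the fraction of the high-potency site. N = 3-4 independent experiments.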

Data set [20] has as its system Mus musculus. Description: Antinociceptive activity in icv dosed CD1 mouse assessed as reduction in Deltorphin-2-induced nociception pretreated for 5 mins followed by Deltorphin-2 injection measured up to 2 hrs by tail flick assay. In kind it is functional.
The target of data set [21] is T2, Opioid receptors; mu & delta. The experiment in a line: Displacement of [3H]-diprenorphine from human mu-delta opioid receptor heterodimer expressed in CHO cell membranes at high site fraction after 80 mins by scintillation counting analysis relative to control.

T2 sequence (P35372 whole entry, looked up): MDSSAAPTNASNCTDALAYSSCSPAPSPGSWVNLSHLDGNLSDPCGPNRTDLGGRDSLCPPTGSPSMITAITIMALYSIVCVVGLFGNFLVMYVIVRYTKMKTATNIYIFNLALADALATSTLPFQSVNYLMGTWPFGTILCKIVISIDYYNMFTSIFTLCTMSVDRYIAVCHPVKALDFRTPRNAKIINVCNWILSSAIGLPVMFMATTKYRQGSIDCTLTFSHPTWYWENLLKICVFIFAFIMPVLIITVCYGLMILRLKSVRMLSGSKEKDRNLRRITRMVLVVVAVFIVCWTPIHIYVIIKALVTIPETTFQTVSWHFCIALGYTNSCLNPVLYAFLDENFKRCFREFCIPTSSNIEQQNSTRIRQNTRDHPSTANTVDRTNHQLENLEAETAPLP
T2 sequence (P41143 whole entry, looked up): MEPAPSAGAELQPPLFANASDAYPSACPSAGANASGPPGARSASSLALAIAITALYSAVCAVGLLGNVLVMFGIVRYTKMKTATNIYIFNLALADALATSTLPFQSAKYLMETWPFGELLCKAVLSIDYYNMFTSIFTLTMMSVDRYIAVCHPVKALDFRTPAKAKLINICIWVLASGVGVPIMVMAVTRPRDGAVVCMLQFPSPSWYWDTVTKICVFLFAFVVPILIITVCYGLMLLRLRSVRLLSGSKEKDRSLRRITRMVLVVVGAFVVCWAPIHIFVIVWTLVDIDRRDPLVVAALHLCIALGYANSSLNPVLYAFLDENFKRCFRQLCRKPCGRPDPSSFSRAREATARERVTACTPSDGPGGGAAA
T1 sequence (P35372 whole entry): as the sequence (P35372 whole entry, looked up) above
Delta-type opioid receptor, sequence (P41143 whole entry): as the sequence (P41143 whole entry, looked up) above

Turning to `N[C@@H](Cc1ccc(O)cc1)C(=O)N1Cc2ccccc2C[C@@H]1C(=O)NCC(=O)NCCCCC(=O)N[C@H](CCCCNC(=O)CCCCNC(=O)CNC(=O)[C@@H](Cc1cccc2ccccc12)NC(=O)[C@H](Cc1ccccc1)NC(=O)[C@@H]1CCCN1C(=O)[C@@H](N)Cc1ccc(O)cc1)C(=O)O`, the outcome in data set [1] and in data set [17] was Active. Moreover, the result in data set [2], in data set [3], in data set [5], in data set [8] and in data set [11] was inactive. The results for the Ki in data set [4] and in [18] were above 1000 nM and 84 nM, respectively. In addition, in data set [6], the Ratio IC50 was 89. The IC50 in [7] is above 1000 nM; in data set [14], 153 nM. This compound also displayed a KiH in data set [9] of 0.63 nM. The Ratio Ki in data set [10] was found to be 133. Moreover, the Activity is 85.2% in [12], 53.2% in data set [13], “Non-Toxic” in data set [15] and “Dose-dependent effect” in [20]. Also, the IC50H in [16] was found to be 0.85 nM. Moreover, in data set [16], the IC50L is above 1000 nM. Moreover, the Imax in data set [19] was found to be 39%; in data set [21] it was 11%. In addition, in data set [20], the A50 came to 7.77 nmol.
